ChEMBL document CHEMBL4689842, “EUbOPEN Chemogenomics Library wave 1” (2021)

Test system: Fibroblast
Assay: Multiplex assay against human fibroblast
Assay type: toxicity, cell-based
Method in brief: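 At seeding, live cells were stained with Hoechst33342, BioTracker Green Microtubule Cytoskeleton Dye, MitoTracker Red and Annexin V Alexa Fluor 680. After compound addition they were imaged on a CQ1 microscope at 37°C and 5% CO2, and CellPathfinder machine-learning gating sorted them into Hoechst high-intensity objects or normal cells, with normal cells further split into healthy, pyknosed or fragmented nuclei and pyknosed cells into mitotic or apoptotic. Tubulin, mitochondrial-mass and membrane-permeability phenotypes are given as per cents of cells with healthy nuclei.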

[1] = 12 h, 1 µM, compound concentration 1 uM, replicate 1
[2] = 12 h, 1 µM, compound concentration 1 uM, replicate 2
[3] = 12 h, 10 µM, compound concentration 10 uM, replicate 1
[4] = 12 h, 10 µM, compound concentration 10 uM, replicate 2
[5] = 24 h, 1 µM, compound concentration 1 uM, replicate 1
[6] = 24 h, 1 µM, compound concentration 1 uM, replicate 2
[7] = 24 h, 10 µM, compound concentration 10 uM, replicate 1
[8] = 24 h, 10 µM, compound concentration 10 uM, replicate 2

CCOc1cc(N2CCC(O)CC2)ccc1Nc1ncc2c(n1)N(C1CCCC1)CCC(=O)N2C
Population Apoptotic (%) [1]: 64% | Population Fragmented Nuclei (%) [1]: 25% | Population Healthy Nuclei (%) [1]: 58% | Population Hoechst High Intensity Objects (%) [1]: 12% | Population Membrane Permeable-Phenotype (%) [1]: 8% | Population Mitochondria Different-Phenotype (%) [1]: 7% | Population Mitotic Cells (%) [1]: 35% | Population Normal (%) [1]: 87% | Population Pyknosed Nuclei (%) [1]: 16% | Population Tubulin-Different-Phenotype (%) [1]: 11% | Total Cell Count [1]: 197 | Population Apoptotic (%) [2]: 0% | Population Fragmented Nuclei (%) [2]: 46% | Population Healthy Nuclei (%) [2]: 48% | Population Hoechst High Intensity Objects (%) [2]: 33% | Population Membrane Permeable-Phenotype (%) [2]: 17% | Population Mitochondria Different-Phenotype (%) [2]: 17% | Population Mitotic Cells (%) [2]: 100% | Population Normal (%) [2]: 66% | Population Pyknosed Nuclei (%) [2]: 4% | Population Tubulin-Different-Phenotype (%) [2]: 39% | Total Cell Count [2]: 71 | Population Apoptotic (%) [3]: 84% | Population Fragmented Nuclei (%) [3]: 23% | Population Healthy Nuclei (%) [3]: 58% | Population Hoechst High Intensity Objects (%) [3]: 14% | Population Membrane Permeable-Phenotype (%) [3]: 8% | Population Mitochondria Different-Phenotype (%) [3]: 2% | Population Mitotic Cells (%) [3]: 15% | Population Normal (%) [3]: 85% | Population Pyknosed Nuclei (%) [3]: 17% | Population Tubulin-Different-Phenotype (%) [3]: 1% | Total Cell Count [3]: 291 | Population Apoptotic (%) [4]: 37% | Population Fragmented Nuclei (%) [4]: 50% | Population Healthy Nuclei (%) [4]: 36% | Population Hoechst High Intensity Objects (%) [4]: 29% | Population Membrane Permeable-Phenotype (%) [4]: 27% | Population Mitochondria Different-Phenotype (%) [4]: 4% | Population Mitotic Cells (%) [4]: 62% | Population Normal (%) [4]: 70% | Population Pyknosed Nuclei (%) [4]: 13% | Population Tubulin-Different-Phenotype (%) [4]: 18% | Population Apoptotic (%) [5]: 72% | Population Fragmented Nuclei (%) [5]: 27% | Population Healthy Nuclei (%) [5]: 56% | Population Hoechst High Intensity Objects (%) [5]: 12% | Population Membrane Permeable-Phenotype (%) [5]: 6% | Population Mitochondria Different-Phenotype (%) [5]: 6% | Population Mitotic Cells (%) [5]: 27% | Population Normal (%) [5]: 87% | Population Pyknosed Nuclei (%) [5]: 15% | Population Tubulin-Different-Phenotype (%) [5]: 7% | Total Cell Count [5]: 211 | Population Apoptotic (%) [6]: 66% | Population Fragmented Nuclei (%) [6]: 57% | Population Healthy Nuclei (%) [6]: 35% | Population Hoechst High Intensity Objects (%) [6]: 40% | Population Membrane Permeable-Phenotype (%) [6]: 26% | Population Mitochondria Different-Phenotype (%) [6]: 20% | Population Mitotic Cells (%) [6]: 33% | Population Normal (%) [6]: 59% | Population Pyknosed Nuclei (%) [6]: 7% | Population Tubulin-Different-Phenotype (%) [6]: 26% | Total Cell Count [6]: 71 | Population Apoptotic (%) [7]: 67% | Population Fragmented Nuclei (%) [7]: 17% | Population Healthy Nuclei (%) [7]: 62% | Population Hoechst High Intensity Objects (%) [7]: 19% | Population Membrane Permeable-Phenotype (%) [7]: 5% | Population Mitochondria Different-Phenotype (%) [7]: 1% | Population Mitotic Cells (%) [7]: 32% | Population Normal (%) [7]: 80% | Population Pyknosed Nuclei (%) [7]: 19% | Population Tubulin-Different-Phenotype (%) [7]: 1% | Total Cell Count [7]: 308 | Population Apoptotic (%) [8]: 60% | Population Fragmented Nuclei (%) [8]: 40% | Population Healthy Nuclei (%) [8]: 50% | Population Hoechst High Intensity Objects (%) [8]: 28% | Population Membrane Permeable-Phenotype (%) [8]: 18% | Population Mitochondria Different-Phenotype (%) [8]: 3% | Population Mitotic Cells (%) [8]: 40% | Population Normal (%) [8]: 72% | Population Pyknosed Nuclei (%) [8]: 9% | Population Tubulin-Different-Phenotype (%) [8]: 14% | Total Cell Count [8]: 75
